Screens from PubChem.
In the library only some 3.1% were active in any assay of this set; here they are far more common.
Apaf-1 inh – blocks human Apaf-1 apoptosome activity. O14727. reconstituted apoptosome caspase-3 activity, DEVD-Rh110 fluorescence. inhibition, % at 20 µM. 0.71% of 330,000 active. AID 489030; active means inhibition of at least 40% at 20 µM
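System: reconstituted apoptosome with Apaf-1, cytochrome c, caspase-9, procaspase-3, dATP; Signal: Rh110 fluorescence intensity; Schedule: 30 min compound preincubation, 50 min activation, room temperature; Reagent: cytochrome c trigger plus (Z-DEVD)2-Rh110 caspase-3 substrate.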
PAFAH1B2 FP inh – inhibitors of human PAFAH1B2; 1.2% of 340,000 active; P68402; recombinant PAFAH1B2, FP-rhodamine activity probe, fluorescence polarization; inhibition, % at 3.39 µM;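 active means inhibition above the mean of all tested compounds plus 3 SD, cut at about 24% in these data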
Target sequence (P68402 whole entry, looked up): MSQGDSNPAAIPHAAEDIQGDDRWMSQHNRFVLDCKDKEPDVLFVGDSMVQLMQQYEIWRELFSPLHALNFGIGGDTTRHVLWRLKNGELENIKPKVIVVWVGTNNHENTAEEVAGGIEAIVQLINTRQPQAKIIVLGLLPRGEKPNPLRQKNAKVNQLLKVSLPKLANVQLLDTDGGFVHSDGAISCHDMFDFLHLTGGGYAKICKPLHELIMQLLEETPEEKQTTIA
PAFAH2 inh – inhibitors of human PAFAH2; Q99487; recombinant PAFAH2, FP-rhodamine activity probe, fluorescence polarization; inhibition, % at 3.39 µM; 0.99% of 340,000 active; AID 492956;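 active means inhibition above the mean over all tested compounds plus 3 SD, cut at about 30% in these data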;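 further: inhibitors block probe labeling of enzyme so polarization drops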
pPAFAH FP inh – inhibitors of human plasma PAF acetylhydrolase (pPAFAH); Q13093; recombinant pPAFAH, FP-rhodamine probe fluorescence polarization; inhibition, % at 3.39 µM; 1.5% of 330,000 active; AID 463082;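 active means inhibition above the mean inhibition across the screen plus 3 SD, cut at about 25% in these data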;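 further: inhibitors block binding of the rhodamine activity-based probe so polarization drops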
Target sequence (Q13093 whole entry, looked up): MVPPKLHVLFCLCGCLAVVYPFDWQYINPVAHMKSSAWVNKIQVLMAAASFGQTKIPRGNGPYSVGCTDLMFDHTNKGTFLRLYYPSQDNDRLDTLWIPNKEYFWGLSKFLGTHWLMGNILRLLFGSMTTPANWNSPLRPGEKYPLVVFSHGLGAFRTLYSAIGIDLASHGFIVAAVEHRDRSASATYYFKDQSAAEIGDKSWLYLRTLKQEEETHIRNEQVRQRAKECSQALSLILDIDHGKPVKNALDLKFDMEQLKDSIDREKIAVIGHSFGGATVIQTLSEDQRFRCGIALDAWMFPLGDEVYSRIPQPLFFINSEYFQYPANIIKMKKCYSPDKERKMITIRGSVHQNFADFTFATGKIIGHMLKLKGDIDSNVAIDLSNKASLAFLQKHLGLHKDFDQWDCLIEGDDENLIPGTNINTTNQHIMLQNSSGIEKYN
PAFAH1B3 inh – inhibitors of human PAFAH1B3. recombinant PAFAH1B3, FP-rhodamine probe, fluorescence polarization. inhibition, % at 3.39 µM. 0.28% of 340,000 active. AID 492972;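 active means inhibition above the screen-wide average of all tested compounds plus 3 SD, cut at about 25% in these data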
pPAFAH confirm – confirmation of human plasma PAF acetylhydrolase (pPAFAH) inhibitors; shares compounds with pPAFAH FP inh; recombinant pPAFAH, FP-Rh probe fluorescence polarization; inhibition, % at 3.39 µM; 72% of 2,300 active; AID 463230;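 active means mean inhibition of the triplicate above the hit cutoff set for the earlier primary screen, cut at about 25% in these data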
Numbers stand for hits.

For O=C(COC(=O)C1CCC1)Nc1ccc(Oc2ccccc2)cc1 the results were Apaf-1 inh inactive, PAFAH1B2 FP inh inactive, PAFAH2 inh inactive, pPAFAH FP inh inactive and PAFAH1B3 inh inactive.
`Cc1nnsc1C(=O)N/N=C/c1ccc2ccccc2c1O` gave Apaf-1 inh inactive, PAFAH1B2 FP inh inactive, PAFAH2 inh inactive, pPAFAH FP inh 36.3, PAFAH1B3 inh inactive and pPAFAH confirm 48.2.
Screening N#C/C(=N\Nc1cccc(C(F)(F)F)c1)C(=O)c1ccsc1 returned Apaf-1 inh inactive, PAFAH1B2 FP inh inactive, PAFAH2 inh inactive, pPAFAH FP inh 37, PAFAH1B3 inh inactive and pPAFAH confirm 29.
For O=C1CC(=C2c3ccccc3-c3ccccc32)C(=O)N1CCCCN1CCN(c2ccccc2)CC1 the results were Apaf-1 inh inactive, PAFAH1B2 FP inh inactive, PAFAH2 inh inactive, pPAFAH FP inh 41, PAFAH1B3 inh inactive and pPAFAH confirm inactive.
Screening COc1ccc2oc(C(=O)Nc3ccc(S(=O)(=O)N(C)C4CCN(C)CC4)cc3)c(C)c2c1 returned Apaf-1 inh inactive, PAFAH1B2 FP inh inactive, PAFAH2 inh inactive, pPAFAH FP inh inactive and PAFAH1B3 inh inactive.
`O=[N+]([O-])c1ccc(N=Nc2c(Cl)cc(O)cc2Cl)cc1` gave PAFAH1B2 FP inh inactive, PAFAH2 inh inactive, pPAFAH FP inh 46, PAFAH1B3 inh inactive and pPAFAH confirm 39.
COc1cc(/C=N/NC(=O)C(Cc2c[nH]c3ccccc23)NC(=O)OCc2ccccc2)cc([N+](=O)[O-])c1O (stereo not drawn) was read as PAFAH1B2 FP inh 43, PAFAH2 inh inactive, pPAFAH FP inh 46, PAFAH1B3 inh inactive and pPAFAH confirm 52.
O=C(CNc1ccc2ccccc2c1)N/N=C/c1ccc([N+](=O)[O-])o1 was read as Apaf-1 inh inactive, PAFAH1B2 FP inh inactive, PAFAH2 inh inactive, pPAFAH FP inh inactive and PAFAH1B3 inh inactive.
CCOC(=O)c1c(-c2ccccc2)csc1NC(=O)/C(C#N)=C/c1ccc(O)c(OC)c1 was read as PAFAH1B2 FP inh inactive, PAFAH2 inh inactive, pPAFAH FP inh 40, PAFAH1B3 inh inactive and pPAFAH confirm inactive.
Cc1ccc(OCCC(=O)OCC(=O)NNC(=O)c2ccccc2)cc1 was read as Apaf-1 inh inactive, PAFAH1B2 FP inh inactive, PAFAH2 inh inactive, pPAFAH FP inh inactive and PAFAH1B3 inh inactive.
Screening COc1ccc2c(c1)CC/C2=N\OC(=O)c1cccc(C)c1 returned Apaf-1 inh inactive, PAFAH1B2 FP inh inactive, PAFAH2 inh inactive, pPAFAH FP inh inactive and PAFAH1B3 inh inactive.
For COc1cc(/C=C2/C(=O)NN(c3ccc(Cl)c(Cl)c3)C2=O)cc([N+](=O)[O-])c1O the results were PAFAH1B2 FP inh 31, PAFAH2 inh 36, pPAFAH FP inh 52, PAFAH1B3 inh inactive and pPAFAH confirm 33.
`O=C1CC(c2ccco2)CC(O)=C1C=Nc1cc(Cl)ccc1Cl` (stereo not drawn) gave Apaf-1 inh inactive, PAFAH1B2 FP inh inactive, PAFAH2 inh inactive, pPAFAH FP inh inactive and PAFAH1B3 inh inactive.
Cc1cc(C)n(-c2ccc(C(=O)OCC(=O)c3ccc(Br)s3)cc2)n1 was read as Apaf-1 inh inactive, PAFAH1B2 FP inh inactive, PAFAH2 inh 50, pPAFAH FP inh 36, PAFAH1B3 inh inactive and pPAFAH confirm 27.
`Nc1scc2c(C(=O)N/N=C/c3ccc(Cl)cc3)nn(-c3ccccc3)c(=O)c12` gave Apaf-1 inh 42, PAFAH1B2 FP inh inactive, PAFAH2 inh inactive, pPAFAH FP inh 35, PAFAH1B3 inh inactive and pPAFAH confirm inactive.
Screening C/C(=N/NC(=O)c1cc2ccccc2cc1O)C1C(=O)c2ccccc2C1=O returned Apaf-1 inh inactive, PAFAH1B2 FP inh 73, PAFAH2 inh 74, pPAFAH FP inh 77, PAFAH1B3 inh 37 and pPAFAH confirm 68.
For O=C(Nc1ccccc1C(=O)NCCc1ccc(O)cc1)c1ccco1 the results were Apaf-1 inh inactive, PAFAH1B2 FP inh inactive, PAFAH2 inh inactive, pPAFAH FP inh inactive and PAFAH1B3 inh inactive.
`NS(=O)(=O)c1ccc(NC(=O)COC(=O)C23CC4CC(CC(C4)C2)C3)cc1` gave Apaf-1 inh inactive, PAFAH1B2 FP inh inactive, PAFAH2 inh inactive, pPAFAH FP inh inactive and PAFAH1B3 inh inactive.
COc1ccccc1/C=C/c1ccc2cccc(O)c2n1 was read as Apaf-1 inh inactive, PAFAH1B2 FP inh inactive, PAFAH2 inh inactive, pPAFAH FP inh 42, PAFAH1B3 inh inactive and pPAFAH confirm inactive.
CCOc1ccc(N(CC(=O)NCCSCc2ccccc2)S(C)(=O)=O)cc1 was read as Apaf-1 inh inactive, PAFAH1B2 FP inh inactive, PAFAH2 inh inactive, pPAFAH FP inh inactive and PAFAH1B3 inh inactive.
For O=S(=O)(Nc1nc2ccccc2nc1Nc1ccc2c(c1)OCCO2)c1cccs1 the results were Apaf-1 inh inactive, PAFAH1B2 FP inh inactive, PAFAH2 inh inactive, pPAFAH FP inh 49, PAFAH1B3 inh inactive and pPAFAH confirm 49.
`COc1cc(/C=C2/C(=O)NN(c3ccc(F)cc3)C2=O)cc(Cl)c1O` gave Apaf-1 inh inactive, PAFAH1B2 FP inh inactive, PAFAH2 inh inactive, pPAFAH FP inh inactive and PAFAH1B3 inh inactive.
Screening COc1cc(C(=O)O/N=C2/C=C(C)C(=O)C=C2C)cc(OC)c1OC returned Apaf-1 inh inactive, PAFAH1B2 FP inh inactive, PAFAH2 inh inactive, pPAFAH FP inh inactive and PAFAH1B3 inh inactive.
Cc1nn(-c2ccccc2)c2sc(-c3n[nH]c(=S)o3)cc12 was read as Apaf-1 inh inactive, PAFAH1B2 FP inh inactive, PAFAH2 inh inactive, pPAFAH FP inh 52, PAFAH1B3 inh inactive and pPAFAH confirm 69.
Cc1cc(C)c(S(=O)(=O)N(C)CC(=O)N2CCCCC2)c(C)c1 was read as Apaf-1 inh inactive, PAFAH1B2 FP inh inactive, PAFAH2 inh inactive, pPAFAH FP inh 52, PAFAH1B3 inh inactive and pPAFAH confirm inactive.
Screening Nc1nnc(CSCc2ccccc2)s1 returned Apaf-1 inh inactive, PAFAH1B2 FP inh inactive, PAFAH2 inh inactive, pPAFAH FP inh inactive and PAFAH1B3 inh inactive.
Cc1cccc(Nc2nc(-c3ccc(O)c(O)c3)cs2)n1 was read as Apaf-1 inh inactive, PAFAH1B2 FP inh inactive, PAFAH2 inh inactive, pPAFAH FP inh 51, PAFAH1B3 inh inactive and pPAFAH confirm 28.
Cc1ccc(CNC(=O)COC(=O)c2ccc(S(=O)(=O)NCc3ccco3)cc2)cc1 was read as Apaf-1 inh inactive, PAFAH1B2 FP inh inactive, PAFAH2 inh inactive, pPAFAH FP inh inactive and PAFAH1B3 inh inactive.
`COc1cc(/C=N/NC(=O)C(Cc2c[nH]c3ccccc23)NC(=O)OCC(C)C)cc([N+](=O)[O-])c1O` (stereo not drawn) gave Apaf-1 inh inactive, PAFAH1B2 FP inh inactive, PAFAH2 inh inactive, pPAFAH FP inh 37, PAFAH1B3 inh inactive and pPAFAH confirm 31.
For COC(=O)c1cc(O)cc(OC)c1Oc1cc(C)cc(O)c1C(=O)O the results were Apaf-1 inh inactive, PAFAH1B2 FP inh inactive, PAFAH2 inh inactive, pPAFAH FP inh 35, PAFAH1B3 inh inactive and pPAFAH confirm inactive.
Screening COc1cccc(-c2nc(SCC(=O)Nc3nc(-c4ccccc4)c(C)s3)[nH]c(=O)c2C#N)c1 returned Apaf-1 inh inactive, PAFAH1B2 FP inh inactive, PAFAH2 inh inactive, pPAFAH FP inh inactive and PAFAH1B3 inh inactive.
For COc1ccc(C2=NN(c3ccc(C=O)cc3)C(c3ccccc3)C2)cc1 (stereo not drawn) the results were Apaf-1 inh inactive and pPAFAH FP inh inactive.
